Measurements as given in ChEMBL document CHEMBL4689842, “EUbOPEN Chemogenomics Library wave 1” (2021).

Test system: HEK-293T
Test: Multiplex assay against HEK293T;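 on Population Tubulin-Different-Phenotype (%): share of the cells with healthy nuclei that show this phenotype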
Format: toxicity, cell-based
Conditions: human
Procedure, shortened: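 Tubulin, mitochondrial-mass and membrane-permeability phenotypes are per cents of healthy-nucleus cells. Cells were gated by CellPathfinder machine learning into Hoechst high-intensity objects or normal cells, normal cells into healthy, pyknosed or fragmented nuclei, and pyknosed cells into mitotic or apoptotic. Before that, live cells stained at seeding with Hoechst33342, BioTracker Green Microtubule Cytoskeleton Dye, MitoTracker Red and Annexin V Alexa Fluor 680 were imaged on a CQ1 microscope at 37°C and 5% CO2 after compound addition.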

[1] = 12 h, 1 µM, compound concentration 1 uM, replicate 1
[2] = 12 h, 1 µM, compound concentration 1 uM, replicate 2
[3] = 12 h, 10 µM, compound concentration 10 uM, replicate 1
[4] = 12 h, 10 µM, compound concentration 10 uM, replicate 2
[5] = 24 h, 1 µM, compound concentration 1 uM, replicate 1
[6] = 24 h, 1 µM, compound concentration 1 uM, replicate 2
[7] = 24 h, 10 µM, compound concentration 10 uM, replicate 1
[8] = 24 h, 10 µM, compound concentration 10 uM, replicate 2

CC(C)CC(=O)Nc1[nH]nc2c1CN(C(=O)C1CCN(C)CC1)C2(C)C [PHA-793887]
Population Apoptotic (%) [1]: 21%
Population Fragmented Nuclei (%) [1]: 10%
Population Healthy Nuclei (%) [1]: 72%
Population Hoechst High Intensity Objects (%) [1]: 8%
Population Membrane Permeable-Phenotype (%) [1]: 5%
Population Mitochondria Different-Phenotype (%) [1]: 4%
Population Mitotic Cells (%) [1]: 78%
Population Normal (%) [1]: 91%
Population Pyknosed Nuclei (%) [1]: 17%
Population Tubulin-Different-Phenotype (%) [1]: 2%
Total Cell Count [1]: 604
Population Apoptotic (%) [2]: 20%
Population Fragmented Nuclei (%) [2]: 9%
Population Healthy Nuclei (%) [2]: 87%
Population Hoechst High Intensity Objects (%) [2]: 2%
Population Membrane Permeable-Phenotype (%) [2]: 1%
Population Mitochondria Different-Phenotype (%) [2]: 6%
Population Mitotic Cells (%) [2]: 80%
Population Normal (%) [2]: 97%
Population Pyknosed Nuclei (%) [2]: 3%
Population Tubulin-Different-Phenotype (%) [2]: 4%
Total Cell Count [2]: 1420
Population Apoptotic (%) [3]: 21%
Population Fragmented Nuclei (%) [3]: 13%
Population Healthy Nuclei (%) [3]: 69%
Population Hoechst High Intensity Objects (%) [3]: 12%
Population Membrane Permeable-Phenotype (%) [3]: 2%
Population Mitochondria Different-Phenotype (%) [3]: 7%
Population Mitotic Cells (%) [3]: 78%
Population Normal (%) [3]: 87%
Population Pyknosed Nuclei (%) [3]: 16%
Population Tubulin-Different-Phenotype (%) [3]: 3%
Total Cell Count [3]: 585
Population Apoptotic (%) [4]: 25%
Population Fragmented Nuclei (%) [4]: 7%
Population Healthy Nuclei (%) [4]: 89%
Population Hoechst High Intensity Objects (%) [4]: 5%
Population Membrane Permeable-Phenotype (%) [4]: 0%
Population Mitotic Cells (%) [4]: 74%
Population Normal (%) [4]: 94%
Population Pyknosed Nuclei (%) [4]: 2%
Population Tubulin-Different-Phenotype (%) [4]: 2%
Total Cell Count [4]: 1190
Population Apoptotic (%) [5]: 27%
Population Fragmented Nuclei (%) [5]: 9%
Population Healthy Nuclei (%) [5]: 81%
Population Hoechst High Intensity Objects (%) [5]: 4%
Population Membrane Permeable-Phenotype (%) [5]: 7%
Population Mitochondria Different-Phenotype (%) [5]: 3%
Population Mitotic Cells (%) [5]: 72%
Population Normal (%) [5]: 95%
Population Pyknosed Nuclei (%) [5]: 9%
Population Tubulin-Different-Phenotype (%) [5]: 4%
Total Cell Count [5]: 638
Population Apoptotic (%) [6]: 11%
Population Fragmented Nuclei (%) [6]: 23%
Population Healthy Nuclei (%) [6]: 72%
Population Hoechst High Intensity Objects (%) [6]: 3%
Population Membrane Permeable-Phenotype (%) [6]: 2%
Population Mitochondria Different-Phenotype (%) [6]: 2%
Population Mitotic Cells (%) [6]: 88%
Population Normal (%) [6]: 96%
Population Pyknosed Nuclei (%) [6]: 3%
Population Tubulin-Different-Phenotype (%) [6]: 6%
Total Cell Count [6]: 1935
Population Apoptotic (%) [7]: 25%
Population Fragmented Nuclei (%) [7]: 13%
Population Healthy Nuclei (%) [7]: 70%
Population Hoechst High Intensity Objects (%) [7]: 15%
Population Membrane Permeable-Phenotype (%) [7]: 4%
Population Mitochondria Different-Phenotype (%) [7]: 7%
Population Mitotic Cells (%) [7]: 75%
Population Normal (%) [7]: 84%
Population Pyknosed Nuclei (%) [7]: 15%
Population Tubulin-Different-Phenotype (%) [7]: 8%
Total Cell Count [7]: 545
Population Apoptotic (%) [8]: 36%
Population Fragmented Nuclei (%) [8]: 11%
Population Healthy Nuclei (%) [8]: 86%
Population Hoechst High Intensity Objects (%) [8]: 4%
Population Membrane Permeable-Phenotype (%) [8]: 1%
Population Mitotic Cells (%) [8]: 63%
Population Normal (%) [8]: 95%
Population Pyknosed Nuclei (%) [8]: 2%
Population Tubulin-Different-Phenotype (%) [8]: 4%
Total Cell Count [8]: 1297
